Measurements as given in the EternaBench riboswitch data.

Test system: MS2 coat protein
Experiment: apparent Kd, MS2 coat protein; higher = weaker binding; RNA-MaP array; tryptophan 2.4 mM where present
Procedure, shortened: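 Apparent Kd: the median of filtered binding-curve fits from single clusters. Designs were transcribed on Illumina sequencing-chip clusters by stalled E. coli RNA polymerase and titrated with SNAP-549-labelled MS2 coat protein from 0.7 or 1.5 nM, doubling to 3 µM, in 100 mM Tris-HCl pH 7.5, 80 mM KCl, 4 mM MgCl2, BSA, DTT, yeast tRNA and Tween-20. Each series ran without and then with constant ligand, and green signal was normalised to red-channel RNA signal and control-cluster median Fmax.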

[1] = designed as: ON switch for tryptophan, no ligand
[2] = ligand present: tryptophan, designed as: ON switch for tryptophan

AUCAUAAUAGACUCGUUAGAUUAUAUGGAACGAGGACCGGUACGGCCGCCACUCGUGAUGUACAUGAGGAUCACCCAUGUUAGCA
apparent Kd [1]: 13.5 nM
apparent Kd [2]: 13.5 nM

ACAUGAGGAUCACCCAUGUAACGGCAUAAUCGAGGACCGGUACGGCCGCCACUCGGAAUCAGUGACAGGCAUAUUUAUUAUAAGA
apparent Kd (designed as: OFF switch for tryptophan, no ligand): 9.88 nM
apparent Kd (ligand present: tryptophan, designed as: OFF switch for tryptophan): 10 nM

GCUCACAUGAGGAUCACCCAUGUACGUCCGCGAGGACCGGUACGGCCGCCACUCGUGUUAGCUUCAAACUUGUUAGUGUUAAACA
apparent Kd [1]: 40.4 nM
apparent Kd [2]: 16.1 nM

CUACAUGUAGUUAAACCGGUCAACAAUAAUCGAGGACCGGUACGGCCGCCACUCGAUGUGUUAUACACAUGAGGAUCACCCAUGU
apparent Kd [1]: 23.2 nM
apparent Kd [2]: 18.9 nM

ACAUUGCGCACGGCCGCCACUGGCUAUAGAUUUAUAGCAUUAAUGAACAUGAGGAUCACCCAUGUCAGGACCGGGUGCGAACCAU
apparent Kd [1]: 17.3 nM
apparent Kd [2]: 19.7 nM
